Results taken from ChEMBL document CHEMBL5338787, “Discovery of Novel Bruton's Tyrosine Kinase PROTACs with Enhanced Selectivity and Cellular Efficacy” (J Med Chem, 2023).
Activity calls are given as the source filed them. The rule behind the calls is not given here.

Key:
[1] = target: T1, Protein cereblon/Tyrosine-protein kinase BTK (Homo sapiens, UniProt Q06187+Q96SW2); assay: PROTAC activity at BTK/CRBN protein protein interaction in human JeKo-1 cell assessed as degradation of BTK incubated for 17 hrs measured by Western blot analysis; type: cell-based
Procedure, shortened: (§1)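 Ramos or JeKo-1 cells (2 × 10^6 per well) were exposed for 17 h to 3000–0.15 nM PROTAC in 3-fold steps. Cells were lysed and analysed by western blot, with BTK normalised to β-actin. DC50 and Dmax come from the dose-response; DC50 is the mean ± SD of two independent experiments.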
Target sequence in this assay (Q06187 whole entry): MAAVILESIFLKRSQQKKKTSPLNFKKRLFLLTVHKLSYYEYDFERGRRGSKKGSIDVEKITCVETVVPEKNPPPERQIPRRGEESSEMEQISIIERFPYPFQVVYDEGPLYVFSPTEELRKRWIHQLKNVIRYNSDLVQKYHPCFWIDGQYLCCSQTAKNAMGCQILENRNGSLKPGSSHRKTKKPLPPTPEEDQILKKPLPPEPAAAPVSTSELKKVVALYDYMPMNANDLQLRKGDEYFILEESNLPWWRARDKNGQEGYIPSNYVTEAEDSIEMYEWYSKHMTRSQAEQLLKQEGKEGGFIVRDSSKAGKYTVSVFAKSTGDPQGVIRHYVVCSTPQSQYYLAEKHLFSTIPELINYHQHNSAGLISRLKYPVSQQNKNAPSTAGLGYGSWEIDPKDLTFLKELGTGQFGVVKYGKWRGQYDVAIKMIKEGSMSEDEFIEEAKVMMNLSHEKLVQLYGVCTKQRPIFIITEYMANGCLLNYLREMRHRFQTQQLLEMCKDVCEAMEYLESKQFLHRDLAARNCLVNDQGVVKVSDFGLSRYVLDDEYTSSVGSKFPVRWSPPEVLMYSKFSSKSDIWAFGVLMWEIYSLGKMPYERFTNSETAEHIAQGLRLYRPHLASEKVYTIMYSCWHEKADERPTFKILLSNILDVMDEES
Target sequence in this assay (Q96SW2 whole entry): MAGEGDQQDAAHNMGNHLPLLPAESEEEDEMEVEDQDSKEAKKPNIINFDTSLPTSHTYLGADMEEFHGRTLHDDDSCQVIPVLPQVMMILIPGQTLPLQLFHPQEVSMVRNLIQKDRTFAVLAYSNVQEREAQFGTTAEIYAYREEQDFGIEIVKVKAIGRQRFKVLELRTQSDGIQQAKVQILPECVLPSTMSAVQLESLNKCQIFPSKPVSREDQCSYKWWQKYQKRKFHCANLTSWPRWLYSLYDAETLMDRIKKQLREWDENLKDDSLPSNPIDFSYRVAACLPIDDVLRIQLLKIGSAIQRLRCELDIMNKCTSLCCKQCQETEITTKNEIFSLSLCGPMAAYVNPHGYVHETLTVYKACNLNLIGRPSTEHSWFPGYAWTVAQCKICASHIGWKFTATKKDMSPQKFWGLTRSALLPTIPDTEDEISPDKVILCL

[2] = target: T1, Protein cereblon/Tyrosine-protein kinase BTK; assay: PROTAC activity at BTK/CRBN protein protein interaction in human Ramos cell assessed as degradation of BTK incubated for 17 hrs measured by Western blot analysis relative to control; type: cell-based; procedure, shortened: as §1
Target sequence in this assay (Q06187 2-659 limits assumed): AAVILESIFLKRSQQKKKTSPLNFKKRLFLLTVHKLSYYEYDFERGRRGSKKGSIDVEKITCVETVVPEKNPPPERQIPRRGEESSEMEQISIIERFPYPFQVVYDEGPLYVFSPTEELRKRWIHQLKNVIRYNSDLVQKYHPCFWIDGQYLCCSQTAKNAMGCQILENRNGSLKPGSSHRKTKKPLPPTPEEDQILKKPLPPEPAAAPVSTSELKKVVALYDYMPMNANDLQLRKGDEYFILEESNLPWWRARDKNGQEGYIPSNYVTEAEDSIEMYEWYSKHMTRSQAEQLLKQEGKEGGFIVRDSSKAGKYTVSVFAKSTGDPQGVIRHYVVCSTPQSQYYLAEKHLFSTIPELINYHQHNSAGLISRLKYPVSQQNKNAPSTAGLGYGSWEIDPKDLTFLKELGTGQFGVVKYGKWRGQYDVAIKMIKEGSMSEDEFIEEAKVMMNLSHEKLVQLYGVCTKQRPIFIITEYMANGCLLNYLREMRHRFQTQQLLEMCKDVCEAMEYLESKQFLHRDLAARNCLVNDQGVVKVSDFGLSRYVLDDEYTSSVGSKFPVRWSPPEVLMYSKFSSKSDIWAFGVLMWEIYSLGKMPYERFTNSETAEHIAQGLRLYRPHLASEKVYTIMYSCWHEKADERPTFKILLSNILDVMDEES
Target sequence in this assay (Q96SW2 whole entry partner): as the sequence (Q96SW2 whole entry) above

[3] = target: T1, Protein cereblon/Tyrosine-protein kinase BTK; assay: PROTAC activity at BTK/CRBN protein protein interaction in human JeKo-1 cell assessed as degradation of BTK incubated for 17 hrs measured by Western blot analysis relative to control; type: cell-based; procedure, shortened: as §1
Target sequence in this assay (Q06187 2-659 limits assumed): as the sequence (Q06187 2-659 limits assumed) above
Target sequence in this assay (Q96SW2 whole entry partner): as the sequence (Q96SW2 whole entry) above

[4] = target: T1, Protein cereblon/Tyrosine-protein kinase BTK; assay: PROTAC activity at BTK/CRBN protein protein interaction in human Ramos cell assessed as degradation of BTK incubated for 17 hrs measured by Western blot analysis; type: cell-based; procedure, shortened: as §1
Target sequence in this assay (Q06187 whole entry): as the sequence (Q06187 whole entry) above
Target sequence in this assay (Q96SW2 whole entry): as the sequence (Q96SW2 whole entry) above

[5] = tested on: TMD8; assay: Cytotoxicity against human TMD8 cells incubated for 48 hrs by celltitre glo 2.0 assay; type: functional, cell-based; conditions: TMD8, 48 h
[6] = Cytotoxicity against human MINO cells incubated for 48 hrs by celltitre glo 2.0 assay; type: functional, cell-based
[7] = tested on: TMD8; assay: Induction of apoptosis in human TMD8 cells measured after 48 hrs by Annexin-V/propidium iodide staining based flow cytometric analysis; type: functional, cell-based; conditions: dose 0.15-3000 nM
Procedure, shortened: (§2)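 Cells plated at 2 × 10^6 per well and treated 48 h at 3,000–0.15 nM (3-fold dilutions) or 1% DMSO. Harvested, washed in cold PBS, stained with Annexin V Alexa Fluor 488/propidium iodide, analysed by flow cytometry for % live, apoptotic and necrotic cells. Mean of two independent experiments.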

[8] = tested on: MINO; assay: Induction of apoptosis in human MINO cells at 0.15 to 3000 nM for 48 hrs by Annexin-V/propidium iodide staining based flow cytometric analysis; type: functional, cell-based; conditions: dose 0.15-3000 nM; procedure, shortened: as §2
[9] = target: von Hippel-Lindau disease tumor suppressor/Tyrosine-protein kinase BTK (Homo sapiens) (UniProt Q06187+P40337); assay: PROTAC activity at BTK/VHL protein protein interaction in human Ramos cell assessed as degradation of BTK incubated less than 3000 nM for 17 hrs measured by Western blot analysis
von Hippel-Lindau disease tumor suppressor/Tyrosine-protein kinase BTK (Homo sapiens), sequence (P40337 whole entry partner): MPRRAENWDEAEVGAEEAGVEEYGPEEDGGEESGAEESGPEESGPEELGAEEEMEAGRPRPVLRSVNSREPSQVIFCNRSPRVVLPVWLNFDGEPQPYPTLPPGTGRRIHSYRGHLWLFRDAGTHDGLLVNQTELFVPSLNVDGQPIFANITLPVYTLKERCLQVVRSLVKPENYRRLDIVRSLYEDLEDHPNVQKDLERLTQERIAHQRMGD
von Hippel-Lindau disease tumor suppressor/Tyrosine-protein kinase BTK (Homo sapiens), sequence (Q06187 2-659 limits assumed): as the sequence (Q06187 2-659 limits assumed) above

Row | Compound | DC50 [1] [nM] | Emax [2] [%] | Emax [3] [%] | DC50 [4] [nM] | IC50 [6] [nM] | also measured
1 | C[C@H]1CN(C(=O)CNc2cccc3c2CN(C2CCC(=O)NC2=O)C3=O)CCN1c1ccc(Nc2cc(-c3ccnc(N4CCn5c(cc6c5CC(C)(C)C6)C4=O)c3CO)cn(C)c2=O)nc1 (stereo partly specified) | 4.6 | 89.8 | 89.2 | 3.6 | – | –
2 | Nc1ncnc2c1c(-c1ccc(Oc3ccccc3)cc1)nn2C1CCN(CCOCCOCC(=O)Nc2ccc3c(c2)C(=O)N(C2CCC(=O)NC2=O)C3=O)CC1 (stereo unspecified) | – | – | – | – | 100 | IC50 [5]: 12 nM
3 | C[C@H]1CN(C2COC2)CCN1c1ccc(Nc2cc(-c3ccnc(N4CCn5c(cc6c5CC(C)(C)C6)C4=O)c3CO)cn(C)c2=O)nc1 [FENEBRUTINIB] | – | – | – | – | 7.8 | Activity [7]: Dose-Dependent Effect; Activity [8]: inactive
4 | C[C@H]1CN(CCCCCCOCCOCC(=O)Nc2cccc3c2C(=O)N(C2CCC(=O)NC2=O)C3=O)CCN1c1ccc(Nc2cc(-c3ccnc(N4CCn5c(cc6c5CC(C)(C)C6)C4=O)c3CO)cn(C)c2=O)nc1 (stereo partly specified) | 9.7 | 95.6 | 96.9 | 7 | – | –
5 | C[C@H]1CN(C(=O)CCCCCCCCCNc2cccc3c2C(=O)N(C2CCC(=O)NC2=O)C3=O)CCN1c1ccc(Nc2cc(-c3ccnc(N4CCn5c(cc6c5CC(C)(C)C6)C4=O)c3CO)cn(C)c2=O)nc1 (stereo partly specified) | 32.1 | 94 | 97.1 | 31.2 | – | –
6 | Cc1c(NC(=O)c2ccc(C(C)(C)C)cc2)cccc1-c1cn(C)c(=O)c(Nc2ccc(C(=O)N3CCN(CCCCCCNC(=O)CNc4cccc5c4C(=O)N(C4CCC(=O)NC4=O)C5=O)CC3)cc2)n1 (stereo unspecified) | – | – | – | – | 10.9 | IC50 [5]: 5.1 nM
7 | Cc1ncsc1-c1ccc(CNC(=O)[C@@H]2C[C@@H](O)CN2C(=O)[C@@H](NC(=O)COCCOCCCCCCC(=O)N2CCN(c3ccc(Nc4cc(-c5ccnc(N6CCn7c(cc8c7CC(C)(C)C8)C6=O)c5CO)cn(C)c4=O)nc3)[C@@H](C)C2)C(C)(C)C)cc1 | – | – | – | – | – | Activity [9]: inactive

Now from value to compound, other results behind:

Row | DC50 [1] [nM] | Emax [2] [%] | Emax [3] [%] | DC50 [4] [nM] | Compound | IC50 [6] [nM] | also measured
8 | 3.5 | 96.9 | 98 | 2 | Cn1cc(-c2ccnc(N3CCn4c(cc5c4CC(C)(C)C5)C3=O)c2CO)cc(Nc2ccc(N3CCN(C(=O)CCCCCCNc4cccc5c4C(=O)N(C4CCC(=O)NC4=O)C5=O)CC3)cn2)c1=O (stereo unspecified) | – | –
9 | 7.2 | 98.3 | 98.8 | 4 | Cn1cc(-c2ccnc(N3CCn4c(cc5c4CC(C)(C)C5)C3=O)c2CO)cc(Nc2ccc(N3CCN(C(=O)CCCCCCOCCOCC(=O)Nc4cccc5c4C(=O)N(C4CCC(=O)NC4=O)C5=O)CC3)cn2)c1=O (stereo unspecified) | – | –
10 | – | 97.1 | 97.7 | 6.6 | C[C@H]1CN(C(=O)CCCCCCOCCOCC(=O)Nc2cccc3c2C(=O)N(C2CCC(=O)NC2=O)C3=O)CCN1c1ccc(Nc2cc(-c3ccnc(N4CCn5c(cc6c5CC(C)(C)C6)C4=O)c3CO)cn(C)c2=O)nc1 (stereo partly specified) | – | –
